In the library only some 4.1% were active in any assay of this set; here they are far more common.
KCNQ1 inh – inhibitors of human KCNQ1 channel, primary screen, cell-based, thallium flux, high-throughput | 310,000 tested, 1.3% active | B-score at 10 µM | CHO-K1 KCNQ1, FluxOR thallium flux fluorescence; stronger effect = higher value;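 active means compounds whose thallium flux B-score, printed positive for inhibition, exceeds three library SD while starting fluorescence stays within three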;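 further: channel opened by potassium depolarization with thallium stimulus after 20 min compound exposure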
KCNK9 block – KCNK9 potassium channel inhibitors, primary screen, HEK293 cells, thallium flux | B-score at 10 µM | 310,000 tested, 1.2% active | FluxOR thallium flux fluorescence; stronger effect = lower value;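 active means ratio B-score over 3 SD below the library mean, with starting fluorescence within 5 SD of its mean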;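 further: negative B-score means less thallium flux so channel inhibition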
KCNQ1 pot – potentiators or activators of KCNQ1 channel, primary screen, cell-based, thallium flux, high-throughput | Potassium voltage-gated channel subfamily KQT member 1 (Homo sapiens), P51787 | CHO-K1 KCNQ1, thallium flux FluxOR fluorescence; stronger effect = higher value | B-score at 10 µM | 310,000 tested, 0.35% active | AID 2648, 2010;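 active means fluorescence ratio B-score, a plate-corrected score, at least three library SD, with initial intensity B-score within 5 SD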
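System: CHO-K1 cells stably expressing KCNQ1 / Medium: assay buffer for compound exposure, DMSO matched across wells / Reagent: thallium- and potassium-containing depolarizing buffer / Compound: one concentration, matched DMSO / Incubation: 20 min compound pretreatment at room temperature / Measured by: kinetic FluxOR fluorescence, 10 s baseline plus 110 s post-stimulus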
KCNK3 block – human KCNK3 channel inhibitors, primary screen, CHO cells, FluxOR thallium flux, B-score; Potassium channel subfamily K member 3 (Homo sapiens), O14649; FluxOR fluorescence; stronger effect = lower value; B-score at 10 µM; 340,000 tested, 0.84% active;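 active means B-score under library mean minus 4 SD, starting fluorescence ratio at most library mean plus 5 SD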;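 further: more negative B-score means stronger inhibition of thallium flux through KCNK3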
KCC2 mod – KCC2 cotransporter modulators, thallium flux, primary screen, cell-based, HEK293 KCC2, FluoZin-2 fluorescence, MLSMR; KCC2 cells, thallium flux FluoZin-2 fluorescence; B-score of Tl+ flux slope (higher = more flux/activation; lower = inhibition) at 10 µM; 190,000 tested, 2.2% active; AID 1456, 2008;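 active means thallium flux slope and its plate-corrected score both differing from the plate sample mean at a set confidence after two filtering rounds, in either direction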;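 further: slope of fluorescence scaled to starting intensity during 10 to 20 s after thallium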
hERG rescue – hERG rescue from dofetilide block, primary screen, cell-based, CHO-hERG, FluxOR thallium flux, dofetilide IC70 | Voltage-gated inwardly rectifying potassium channel KCNH2 (Homo sapiens), Q12809 | dofetilide IC70 present | activation (rescue from dofetilide block), less the hit threshold, % at 10 µM | 310,000 tested, 0.51% active;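 active means activation above the mean of controls blocked by dofetilide plus 5 SD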;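 further: thallium influx through hERG after potassium depolarization seen as dye fluorescence rise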
Of the large screens only hits and unclear results are named; the others gave an inactive call.

c1ccc(N(c2ccccc2)c2nc(N3CCCC3)nc(-n3ccnc3)n2)cc1	none
CC(C)Cn1c(=O)c(C(=O)Nc2cnccn2)c(O)c2ccccc21	none
Cc1ccc(NC(=O)COc2cccc(Oc3ccccc3)c2)cc1S(=O)(=O)N1CCOCC1	KCNK3 block -8.8 (no result: KCNQ1 inh, KCNK9 block, KCNQ1 pot, KCC2 mod, hERG rescue)
Cc1cc(F)ccc1S(=O)(=O)Nc1ncnc2sc3c(c12)CCC3	none
O=C(Nc1cc(C(F)(F)F)ccc1-n1cncn1)c1ccc([N+](=O)[O-])o1	none (no result: KCC2 mod)
CCCCCCOC(=O)C[N+](C)(C)CCOC1CC2CCC1(C)C2(C)C (stereo not given)	KCNQ1 inh 9 (no result: KCC2 mod)
CCOC(=O)Cn1c(=NC(=O)CSC(C)=O)sc2cc(OC)ccc21	KCNK9 block -8.1
CN(C)CC[C@@H](c1ccc(Cl)cc1)c1ccccn1	none (no result: KCC2 mod)
CCc1ccccc1NC(=O)c1ccccc1Sc1ccc([N+](=O)[O-])cc1Cl	KCNK9 block -7.16
CC(C)N1CCc2c(sc(NC(=O)c3cc4cc([N+](=O)[O-])ccc4s3)c2C(N)=O)C1	KCNQ1 inh 6
CCc1ccc(N2C(=O)C(Cl)=C(N3CCOCC3)C2=O)cc1	none
O=S(=O)(c1cccc(Cn2nnc(-c3ccccc3)n2)c1)N1CCOCC1	none (no result: KCNQ1 inh, KCNK9 block, KCNQ1 pot, KCC2 mod, hERG rescue)
COCCN1C(=O)N[C@@H](c2cccc(F)c2)C(C(=O)OC)=C1C	hERG rescue 4.9
CN(C(=O)COC(=O)c1ccc2c(c1)OCCO2)C1CCCCC1	none (no result: KCNQ1 inh, KCNK9 block, KCNQ1 pot, KCC2 mod, hERG rescue)
Cc1nc(N2CCCCC2)c2c(-c3cccs3)csc2n1	KCNK9 block -7.3
CC(=O)C1=C(C)NC(SCC(=O)c2ccccc2)=C(C#N)C1c1ccco1 (stereo not given)	none (no result: KCNK3 block, KCC2 mod)
Cc1ccccc1NC(=S)NNC(=O)c1csc2c1CCC(C)C2 (stereo not given)	KCNQ1 pot 10, KCC2 mod 94
CC(C)(C)c1cc[n+](-c2[nH]c(=O)sc2/C=N/NC([S-])=Nc2ccccc2)cc1	KCNQ1 inh 8
CC(=O)[C@]1(O)Cc2c(O)c3c(c(O)c2[C@@H](O[C@H]2C[C@H](N)[C@H](O)[C@H](C)O2)C1)C(=O)c1ccccc1C3=O	KCNQ1 inh 21 (no result: KCNK3 block, KCC2 mod)
Cn1nccc1C(=O)N1CCOCC1	none (no result: KCC2 mod)
O=C(Nc1nc(-c2cccs2)cs1)c1ccc(S(=O)(=O)N2CCCCC2)cc1	KCNQ1 inh 6 (no result: KCC2 mod)
CCCCNc1c(-c2ccc(SC3CCCCC3)cc2)nc2ccccn12	none (no result: KCC2 mod)
CCCn1nc(C(=O)NCc2ccc3c(c2)OCO3)c2ccccc2c1=O	KCNK3 block -8.9
COc1ccc(-c2nc(CN3CCN(c4cc(C)nc(C)c4)CC3)c(C)o2)c2ccccc12	none
CC(C)N1CCc2c(sc(NC(=O)c3ccc4ccccc4c3)c2C(N)=O)C1	KCNK9 block -7.94 (no result: KCC2 mod)
COc1cc(OC)cc(C(=O)Nc2nc(-c3ccccc3)c(-c3ccccc3)o2)c1	KCC2 mod 9.96
CC(C)(C)C1CCc2c(sc(NC(=O)C3CC=CCC3C(=O)O)c2C#N)C1 (stereo not given)	hERG rescue 14
COc1ccc(NC(=S)NNC(=O)COc2ccc(Cl)cc2Cl)cc1	none
c1ccc2oc(-c3ccn[nH]3)cc2c1	hERG rescue 6.9
Cc1ccccc1-n1nc(C(=O)c2cccs2)cc(-c2nc3ccccc3[nH]2)c1=N	KCNQ1 inh 6
CC(=O)Nc1nc2n(n1)C(c1ccccc1)C=C(c1ccccc1)N2 (stereo not given)	none
COc1ccc(OCC(=O)NNC(=O)C(=O)Nc2cc(OC)ccc2OC)cc1	hERG rescue 14.7 (no result: KCC2 mod)
CN(c1ccccc1)S(=O)(=O)c1cccc(NC(=O)c2ccc(Cl)c([N+](=O)[O-])c2)c1	KCNK3 block -11 (no result: KCNQ1 inh, KCNK9 block, KCNQ1 pot, KCC2 mod, hERG rescue)
O=C(NCC1CCCO1)c1c(O)c2ccccc2[nH]c1=O (stereo not given)	none
CNCc1ccccc1Sc1cccc2ccccc12	KCNQ1 pot 8
FC(F)(F)c1cc(-c2cccs2)nc2cc(-c3cccs3)nn12	KCNQ1 inh 6
CCCN(c1ccccc1F)S(=O)(=O)c1cc(-c2cc(C)no2)ccc1OC	KCNK9 block -7.8 (no result: KCC2 mod)
O=C(CNC(=O)/C(=C\c1ccccc1)NC(=O)c1ccc(Br)cc1)OCc1ccccc1	KCC2 mod -5.6
O=c1nc2n(CCO)c3ccccc3cc-2c(=O)[nH]1	none (no result: KCNQ1 inh, KCNK9 block, KCNQ1 pot, KCC2 mod, hERG rescue)
CC(C)CN(C(=O)c1cc(Cl)nc2ccccc12)C1CCS(=O)(=O)C1 (stereo not given)	none (no result: KCNQ1 inh, KCNK9 block, KCNQ1 pot, KCC2 mod, hERG rescue)
O=C(Nc1nccs1)c1cc(-c2ccccc2)nc2ccccc12	KCNK9 block -6.7
c1ccc2c(NCCc3c[nH]c4ccccc34)c3ccccc3nc2c1	KCNQ1 inh 7 (no result: KCC2 mod)
CN1CCN(C(=O)c2ccc3c(c2)N(Cc2ccccc2)CCS3)CC1	none (no result: KCC2 mod)
Cc1ccc(-n2ncc(C(=O)Nc3cc(Cl)cc(Cl)c3)c2C2CCNCC2)cc1C	KCNQ1 pot 17
Cc1cc(C)n(CC(=O)N/N=C/c2cc([N+](=O)[O-])ccc2O)n1	none
O=C(O)C/C(=C\c1cc(Br)cs1)c1nc2ccccc2o1	hERG rescue 6.1 (no result: KCC2 mod)
N#Cc1c(-c2ccccc2)nc(SCC(=O)Nc2ccccc2)[nH]c1=O	KCC2 mod -4.8 (no result: KCNQ1 inh, KCNK9 block, KCNQ1 pot, hERG rescue)
Cc1cc(OCC(=O)Nc2ccncc2)ccc1Cl	none (no result: KCC2 mod)
NNc1nc(Nc2ccc([N+](=O)[O-])cc2)nc(N2CCCCCC2)n1	KCNQ1 inh 6 (no result: KCC2 mod)
CC(C)Cn1c(=O)c(C(=O)Nc2ccncc2)c(O)c2ccccc21	KCNQ1 inh 8 (no result: KCC2 mod)
O=C(Nc1nc(-c2ccc(Cl)cc2Cl)cs1)c1ccc(OCC2CCCO2)cc1 (stereo not given)	KCNQ1 inh 6
COc1ccc(C(=O)Nc2nnc(Cc3ccc(OC)c(OC)c3)s2)cc1	none (no result: KCC2 mod)
O=C(CN(C(=O)c1cccc([N+](=O)[O-])c1)C1CCCCC1)Nc1ccc(Cl)c([N+](=O)[O-])c1	none

Screening data (PubChem BioAssay)
